Data taken from PMC11937985 (Journal of Clinical Pharmacology, 2024).
Read-outs that look alike come from different tables or passages of the source.

How the values were obtained:
[1] = Safety and tolerability assessment in the phase 1 study; format: in vivo, human
Summary of the method: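 Healthy postmenopausal smokers and nonsmokers received oral test compound 30 mg on Day 1 after a 10-h fast. Oral fluvoxamine 50 mg was given on Day 3 evening, twice daily on Days 4–9, and on Day 10 morning. On Day 7 the test compound was co-dosed fasted. AEs were recorded from consent to end of study, in all subjects dosed at least once.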

[2] = 20‐ to 60‐mg dose range; cited from earlier work
[3] = fezolinetant 45 mg, pooled 12-week data, cited from earlier work
[4] = format: in vitro ADME, human; conditions: preliminary assay; rate of degradation could not be determined precisely
[5] = format: in vivo, human
[6] = fezolinetant + fluvoxamine vs fezolinetant alone

Row | metabolic stability [4] | Tmax ([5]; female, human, plasma, oral, 30 mg) | tmax, Median [min–max] ([5]; fezolinetant 30 mg + fluvoxamine, nonsmoker n = 9) | tmax, Median [min–max] ([5]; fezolinetant 30 mg + fluvoxamine, smoker n = 9) | tmax, Median [min–max] ([5]; fezolinetant 30 mg alone, nonsmoker n = 9) | tmax, Median [min–max] ([5]; fezolinetant 30 mg alone, smoker n = 9) | increase in half-life on co-administration with fluvoxamine [5, 6] | increase in total exposure on co-administration with fluvoxamine [5, 6] | exposure decrease by smoking ([5]; smokers vs nonsmokers) | Structure (SMILES) | subjects with TEAEs, overall ([1]; all treatment periods, 18 TEAEs, 18 subjects enrolled) | safety and tolerability ([1]; single oral 30-mg dose of fezolinetant co-administered with fluvoxamine, healthy postmenopausal women) | dose dependence of Cmax and total exposure (AUC) [2] | LS mean difference in VMS frequency versus placebo ([3]; current smokers) | LS mean difference in VMS frequency versus placebo ([3]; former/never smokers) | dizziness (TEAE), subjects reporting ([1]; 18 subjects) | erythema (TEAE), subjects reporting ([1]; 18 subjects) | orthostatic intolerance (TEAE), subjects reporting ([1]; 18 subjects) | subjects with TEAE considered drug related by the investigator ([1]; 18 subjects)
1 | highly stable | 1 h | 1.50 [1.00‐4.00] h | 1.50 [1.48‐4.00] h | 1.00 [0.983‐2.00] h | 1.00 [1.00‐1.50] h | ~5.6 fold | approximately 9 fold | about 50% | Cc1nsc(-c2nnc3n2CCN(C(=O)c2ccc(F)cc2)[C@@H]3C)n1 [Fezolinetant] | 44.4% | safe and well tolerated | increased linearly | −3.48 | −2.32 |  |  |  | 
2 |  |  |  |  |  |  |  |  |  | COCCCC/C(=N\OCCN)c1ccc(C(F)(F)F)cc1 [fluvoxamine] |  |  |  |  |  | one subject | 11.1% | one subject | 5.6%
